UCH37 DUB inh: inhibitors of human UCH37 deubiquitinase, primary screen, biochemical, Ub-AMC cleavage, fluorescence; purified proteasome/UCH37; inhibition, % (test concentration not listed); 330,000 compounds, 0.33% hits; Ubiquitin carboxyl-terminal hydrolase isozyme L5 (Homo sapiens), Q9Y5K5;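 active = mean inhibition over replicate wells above about 20%, limit read from the data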
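System: Proteasome-associated human UCH37 deubiquitinase; Input: 0.15 nM proteasome in added enzyme buffer; Also added: Ub-AMC substrate from 1 µM stock; Incubation: 30 min compound-proteasome preincubation then 25 min substrate reaction, room temperature; Detection: fluorescence, ex 355 nm, em 460 nm; Read-out: % inhibition of Ub-AMC cleavage fluorescence; Benchmarks: no-proteasome and no-compound wells.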
Apaf-1 inh: inhibitors of human Apaf-1 apoptosome, primary screen, biochemical, DEVD-Rh110 fluorescence, uHTS; reconstituted apoptosome caspase-3 activity; inhibition, % at 20 µM; 330,000 compounds, 0.71% hits; AID 489030, 2010; active = inhibition of at least 40% at 20 µM
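System – cell-free apoptosome with Apaf-1, procaspase-3 and caspase-9 · Buffer or medium – pH 7.5 Hepes buffer with CHAPS, BSA, DTT · Also added – cytochrome c with DEVD-Rh110 · Times – 30 min compound preincubation, 50 min activation, room temperature · Technique – Rh110 fluorescence intensity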
PREPL inh: PREPL enzyme inhibitors, primary screen, biochemical, fluorescence polarization | Prolyl endopeptidase-like (Homo sapiens), Q4J6C6 | recombinant PREPL, fluorescence polarization activity-based probe | inhibition, % at 5.96 µM | 320,000 compounds, 0.68% hits | AID 2751, 2010; in the data active = inhibition above about 43%
Target sequence (Q4J6C6 whole entry, looked up): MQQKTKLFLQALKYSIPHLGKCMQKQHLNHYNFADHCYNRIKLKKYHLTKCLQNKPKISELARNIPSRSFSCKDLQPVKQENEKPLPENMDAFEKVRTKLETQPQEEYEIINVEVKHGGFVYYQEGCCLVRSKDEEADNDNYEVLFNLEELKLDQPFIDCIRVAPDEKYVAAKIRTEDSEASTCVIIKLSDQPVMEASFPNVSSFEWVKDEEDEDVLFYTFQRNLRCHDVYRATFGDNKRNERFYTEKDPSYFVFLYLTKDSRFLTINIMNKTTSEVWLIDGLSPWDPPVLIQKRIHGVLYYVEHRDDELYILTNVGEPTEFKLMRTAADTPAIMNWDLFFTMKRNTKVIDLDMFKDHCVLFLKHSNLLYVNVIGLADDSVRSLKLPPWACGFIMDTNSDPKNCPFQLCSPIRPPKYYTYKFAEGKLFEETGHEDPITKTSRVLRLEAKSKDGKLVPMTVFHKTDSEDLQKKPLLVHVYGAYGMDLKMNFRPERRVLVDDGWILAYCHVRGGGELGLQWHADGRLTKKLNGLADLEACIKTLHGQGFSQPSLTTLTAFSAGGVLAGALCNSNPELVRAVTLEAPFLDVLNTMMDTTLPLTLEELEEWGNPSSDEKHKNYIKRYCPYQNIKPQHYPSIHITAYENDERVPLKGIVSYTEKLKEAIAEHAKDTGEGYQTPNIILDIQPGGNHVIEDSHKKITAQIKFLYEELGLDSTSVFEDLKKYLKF
UBC13 polyUb: UBC13 polyubiquitin chain formation inhibitors, primary screen, biochemical, TR-FRET, uHTS | Ubiquitin-conjugating enzyme E2 N (Homo sapiens), P61088 | inhibition, % at 20 µM | 330,000 compounds, 0.47% hits | AID 485273, 2010; in the data active = inhibition above about 45%, passing the limit was not always enough
UCH37 confirm: retest of human UCH37 deubiquitinase inhibitors, confirmation, biochemical, Ub-AMC cleavage rate, fluorescence; shares compounds with UCH37 DUB inh; Proteasome-bound UCH37; inhibition, % at 20 µM; 480 compounds, 27% hits;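 active = average inhibition over replicates above about 50%, so the earlier screening hit is confirmed, limit read from the data; inactive = the rest, counted as false positives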;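 also: based on cleavage rate fitted by regression over a 30 min kinetic read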
Large screens that a line does not name were inactive (follow-up assays come after a bar, where shown). Only some compounds are listed: those with a hit (about 1.5% of all), similar ones and a draw of the others.

CCCCNC(=S)NCC(c1ccccc1)c1c[nH]c2ccccc12 (stereo not drawn)	none
COc1ccc(OC)c(C2/C(=C(/O)c3cnn(-c4ccccc4)c3C)C(=O)C(=O)N2CCN(C)C)c1 (stereo not drawn)	UCH37 DUB inh 35 | UCH37 confirm inactive
CCCCCCc1cc2cc(C(=O)Nc3ccccc3OC)c(=O)oc2cc1O	none (no result: UCH37 DUB inh)
O=C(NN=Cc1ccc2c(c1)OCO2)c1ccc(COCC(F)(F)C(F)F)cc1	none (no result: Apaf-1 inh, PREPL inh, UBC13 polyUb)
COc1cc(C=NNC(=O)c2cc3ccccc3cc2O)ccc1OCCN1CCCCC1	none (no result: Apaf-1 inh, PREPL inh, UBC13 polyUb)
Cc1ccc(C=NNC(=O)CCc2n[nH]c(=O)[nH]c2=O)o1	none (no result: Apaf-1 inh, PREPL inh, UBC13 polyUb)
CCOc1ccc(C2/C(=C(/O)c3ccc(F)cc3)C(=O)C(=O)N2CCCN(C)C)cc1 (stereo not drawn)	UCH37 DUB inh 35 | UCH37 confirm inactive
C=CCOc1ccc(C2/C(=C(/O)c3ccc(OC)cc3)C(=O)C(=O)N2CCN2CCNCC2)cc1 (stereo not drawn)	UCH37 DUB inh 55 | UCH37 confirm inactive
O=C(O)CC/C(=C\c1ccc(N2CCOCC2)c([N+](=O)[O-])c1)c1nc2ccccc2s1	UCH37 DUB inh 26 (no result: Apaf-1 inh, PREPL inh, UBC13 polyUb) | UCH37 confirm inactive
COc1cc(C=NNC(=O)Cn2nnc3ccccc32)cc(OC)c1OC	none (no result: Apaf-1 inh, PREPL inh, UBC13 polyUb)
Cc1ccc(N(CC(=O)NN=Cc2ccc(OCC(N)=O)cc2)S(C)(=O)=O)cc1Cl	none (no result: Apaf-1 inh, PREPL inh, UBC13 polyUb)
Cc1ccccc1-n1c(=O)cc(N2CCc3ccccc3C2)[nH]c1=O	UCH37 DUB inh 27 | UCH37 confirm inactive
COc1ccc(C=NNC(=O)CN(C)S(=O)(=O)c2ccc(NC(C)=O)cc2)cc1	none (no result: Apaf-1 inh, PREPL inh, UBC13 polyUb)
CN1CCN(C2=C(Cl)C(=O)c3ccccc3C2=O)CC1	UCH37 DUB inh 97 (no result: Apaf-1 inh, PREPL inh, UBC13 polyUb) | UCH37 confirm 97
O=C(Cc1ccccc1)Nc1ccc(N2CCOCC2)cc1	none
Cc1n[nH]c(C)c1CCC(=O)NN=Cc1c(C)[nH]c2ccccc12	none (no result: Apaf-1 inh, PREPL inh, UBC13 polyUb)
O=C1c2ccccc2C(=O)N1CCN1CCOCC1	none
CN1/C(=C\C=C2/SC(=S)NC2=O)C(C)(C)c2ccccc21	none
Nc1cc(-c2cccc([N+](=O)[O-])c2)[nH]n1	UCH37 DUB inh 39 | UCH37 confirm inactive
Cc1ccc(-n2c(=O)cc(N3CCc4ccccc4C3)[nH]c2=O)cc1	UCH37 DUB inh 34 | UCH37 confirm inactive
CC(=O)Nc1cccc(C(C)=NNC(N)=S)c1	none (no result: Apaf-1 inh, PREPL inh, UBC13 polyUb)
COCCn1c(COc2ccc(C)cc2)nc2ccccc21	UCH37 DUB inh 36 | UCH37 confirm inactive
CC(NC(=O)COC(=O)c1ccc([N+](=O)[O-])o1)c1ccccc1 (stereo not drawn)	UCH37 DUB inh 26 | UCH37 confirm inactive
COc1cc(OC)c([N+](=O)[O-])cc1C=NNC(=O)c1ccncc1	UCH37 DUB inh 44 (no result: Apaf-1 inh, PREPL inh, UBC13 polyUb) | UCH37 confirm inactive
CN1CCN(C2Cc3ccccc3Sc3cc(C(F)(F)F)ccc32)CC1 (stereo not drawn)	none
CN(C)c1ccc(C(C(=O)NC2CCCCC2)N(Cc2ccco2)C(=O)c2snc(C(N)=O)c2N)cc1 (stereo not drawn)	UCH37 DUB inh 68 | UCH37 confirm inactive
CC(=O)Nc1ccc(S(=O)(=O)N2CCC(c3nc4ccc(C)cc4[nH]3)CC2)cc1	UCH37 DUB inh 28 | UCH37 confirm inactive
CN1CCC[C@@H]1CCNC(=O)c1cccc2c1C(=O)c1ccc(N3CCCC3)cc1S2(=O)=O	UCH37 DUB inh 52 | UCH37 confirm inactive
O=C(NN=Cc1ccncc1)C1CC1(c1ccccc1)c1ccccc1 (stereo not drawn)	none (no result: Apaf-1 inh, PREPL inh, UBC13 polyUb)
NC(=O)C1CCN(C2=C(Cl)C(=O)c3ccccc3C2=O)CC1	UCH37 DUB inh 82, Apaf-1 inh 73 | UCH37 confirm inactive
O=C(CO)NN=Cc1c2ccccc2cc2ccccc12	none (no result: Apaf-1 inh, PREPL inh, UBC13 polyUb)
COC(=O)C1SCC2C(=O)N(Cc3ccc(Cl)c(Cl)c3)CC(=O)N21 (stereo not drawn)	UCH37 DUB inh 29 | UCH37 confirm inactive
N#C/C(=N/Nc1ccc(S(=O)(=O)N2CCOCC2)cc1)C(N)=O	none (no result: UCH37 DUB inh)
CN1CCC/C1=C/C=C1\SC(=S)NC1=O	UCH37 DUB inh 35 (no result: Apaf-1 inh, UBC13 polyUb) | UCH37 confirm inactive
CN(Cc1c(C(=O)NN=Cc2ccc(O)cc2)nnn1-c1nonc1N)c1ccccc1	none (no result: Apaf-1 inh, PREPL inh, UBC13 polyUb)
COc1cc(OC)c(OC)cc1C=NNC(=O)c1cnccn1	UCH37 DUB inh 41 (no result: Apaf-1 inh, PREPL inh, UBC13 polyUb) | UCH37 confirm inactive
